Pyk2 oligo antag: antagonists of human Pyk2 oligomerization; Q14289; AID 1347419; Q293 cells, Pyk2 FERM NanoBiT luminescence; hits give low values; 0.83% of 99,000 active; z-score (the deposit names both 25 µM and 10 µM);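 active = Z-score of -3 or lower, scaled per plate to the spread of control and sample wells; inactive = z-score above -3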;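 note: negative z-score means lost luminescence so less FERM oligomerization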
tolC growth inh: blocks growth of E. coli BW25113 tolC mutant | 2.2% of 65,000 active | OD615 | growth inhibition, % at 10 µM (by protocol);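 active = growth inhibition at or above a cutoff equal to the mean over every tested compound plus 3 SD, cut at about 60% in these data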;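 note: growth measured after 20 h incubation at 37 °C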
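Test system: tolC-deleted E. coli BW25113 | Medium: LB with kanamycin 50 µg/mL | Compound dosing: Single concentration, 10 µM final per compound | Schedule: 37 °C, 20 h exposure | Measured by: OD at 615 nm | Evaluation: Percent growth inhibition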
PostGolgi yeast: growth inhibition of a yeast mutant, post-Golgi transport screen; post-Golgi transport phenotypic cell assay; inhibition, % at 10 µM; 0.9% of 98,000 active; AID 739;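 note: yeast cells grown in 1536-well plates; yeast grown about 18 h at 30C before absorbance read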
PostGolgi ctrl: inhibits growth of the yeast control strain | efflux-deficient yeast background strain, growth absorbance A615, 16 h | inhibition, % at 10 µM | 5% of 98,000 active | AID 738
Cav3 T inh: human Cav3.2 channel inhibition, primary screen. B-score at 10 µM. AID 449739. Cav3.2-expressing cells, Fluo-4 calcium fluorescence FDSS; hits give low values. 4% of 100,000 active;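 active = single-dose well whose peak fluorescence ratio is a statistical outlier from its plate by either plate-standardised score or position-corrected B-score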
Ecoli WT expand: blocks growth of wild type E. coli BW25113. OD600 absorbance. growth inhibition, % at 100 µM. 0.15% of 98,000 active;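 active = growth inhibition above about 50% at one test dose, limit read from the data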;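 note: growth measured after 20 h incubation at 37 °C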
A number is an active result; 0 = inactive; - = not tested or not shown. Sampled rows, rich in hits. Any-hit rate of the full collection: about 8.7%. Cut-off read from the data, not from the text of the source, unless noted: active = inhibition above about 30%; inactive = the rest.

SMILES	Pyk2 oligo antag	tolC growth inh	PostGolgi yeast	PostGolgi ctrl	Cav3 T inh	Ecoli WT expand
Clc1cccc(N2CCN(Cc3nc(-c4ccccc4)no3)CC2)c1	-	0	0	34.5	0	0
CC12CC(NC(=O)N1c1cccc(C(=O)N3CCN(c4ccccc4F)CC3)c1)c1ccccc1O2 (stereo not drawn)	0	0	0	0	-4.6	0
COc1cccc(C(=O)Nc2nnc(-c3cccs3)s2)c1	0	-	0	0	0	0
COc1ccc(C(c2nnnn2Cc2ccc(F)cc2)N2CCN(c3ccccc3)CC2)cc1 (stereo not drawn)	-3.4	0	0	37	-5.8	0
COc1ccc(OCC(=O)N2CCN(c3cccc(C(F)(F)F)c3)CC2)cc1	0	0	0	0	-6.9	0
Clc1ccccc1C(c1ccccc1)(c1ccccc1)n1ccnc1	-	-	-	-	0	-
O=c1cc(N2CCOCC2)[nH]c(=O)n1Cc1ccc(F)cc1	-	0	0	0	0	0
COc1ccc(-n2c(Cc3cccn3C)nnc2SCC(=O)Nc2ccc(C)c(Cl)c2)cc1	-	74.8	0	0	-4.23	0
CC(C)CCn1c(Br)nc2c1c(=O)n(CC(N)=O)c(=O)n2C	0	0	0	0	0	0
CN1CCC(=NNC(=O)CSCc2ccccc2)CC1	0	-	0	38.8	0	0
CCN(CC)S(=O)(=O)c1ccc(C(=O)OCn2nnc3ccccc3c2=O)cc1	0	0	89.5	78.0	0	0
O=C1CCCCCCC1Sc1ccccc1[N+](=O)[O-] (stereo not drawn)	0	-	0	0	0	0
CCOC(=O)CSc1nc2ccccc2c(=O)n1CC1CCCC1	0	-	-	-	-3.5	-
COCCn1c(COc2cccc(OC)c2)nnc1SCC(=O)N1CCOCC1	0	0	0	0	0	0
CC1CCc2nn(CC(=O)NCCC3=CCCCC3)cc2C1 (stereo not drawn)	-	0	0	37	0	0
Cc1cccc(S(=O)(=O)NCCC(=O)OC(C)C(=O)NC(=O)NC2CCCCC2)c1 (stereo not drawn)	0	0	0	0	-7.8	0
Cc1ccc(SCC(=O)N(Cc2nc(-c3ccccc3)no2)C(C)C)cc1	0	74	0	30	0	0
O=C(Nc1ccc(Cl)cc1)OCc1ccccn1	0	-	-	-	0	-
C/C(Cl)=C\Cn1c(N2CCCC2)nc2c1c(=O)[nH]c(=O)n2C	0	0	0	0	3.5	0
COc1ccc(S(=O)(=O)N(CCc2ccccc2)CC(=O)O)cc1	0	-	0	0	0	0
COc1ccc(OCCN2C(=O)NC(C)(c3ccc(C)cc3)C2=O)cc1 (stereo not drawn)	0	0	0	0	0	0
Cc1cc(NC(=O)c2c(F)cccc2Cl)n(-c2nc3ccccc3[nH]2)n1	0	-	0	0	0	0
CCc1cccc(CC)c1NC(=O)CN1CC(C)SC1=NC1CCCCC1 (stereo not drawn)	0	-	0	0	-5.27	0
CC1(C)CC(=O)C2=C(C1)Oc1ncn(CCO)c(=N)c1C2c1ccccc1 (stereo not drawn)	0	0	0	31	0	0
NC(=O)COC(=O)C(Cc1ccccc1)NS(=O)(=O)c1ccccc1F (stereo not drawn)	0	0	-	-	0	-
SMILES	Pyk2 oligo antag	tolC growth inh	PostGolgi yeast	PostGolgi ctrl	Cav3 T inh	Ecoli WT expand
O=C(Nc1nnc(C(F)(F)F)s1)c1cccnc1	0	0	0	0	0	0
CCCn1c(CN(Cc2ccccc2)Cc2ccccc2)nc2c1c(=O)n(C)c(=O)n2C	-	65	0	0	-4.4	0
COc1ccc(-c2noc(CN3CCC(Cc4ccccc4)CC3)n2)cc1	0	67.4	-	-	0	-
COc1ccc(C(c2nnnn2Cc2cccs2)N2CCN(c3ccc(F)cc3)CC2)cc1OC (stereo not drawn)	-3.3	0	0	0	0	0
CCOC(=O)c1nnn(-c2nonc2N)c1CN(CC)CC	0	0	0	0	0	0
O=C(CN1CCN(S(=O)(=O)c2ccc(Cl)cc2)CC1)Nc1ccc2c(c1)OCO2	0	0	0	0	0	0
O=C1CC(SC(=Nc2ccccc2)Nc2ccccc2)C(=O)N1c1cccc(Cl)c1 (stereo not drawn)	0	-	0	33	0	0
CC(C)c1ccc(OCC(O)CN2CCN(c3ccccc3)CC2)cc1 (stereo not drawn)	0	0	51	63	0	0
O=C(Nc1ccccc1)c1ccc(N2CCN(c3ccccc3)CC2)c(S(=O)(=O)N2CCOCC2)c1	0	-	0	0	-6	0
CCCCSC1=C(C#N)C(c2ccccc2C)C(C(=O)OCC)C(=O)N1 (stereo not drawn)	0	71.4	0	0	0	0
O=C(NC1CCCCC1)N(Cc1ccc(F)cc1)Cc1nc2ccccc2c(=O)[nH]1	0	0	0	0	0	0
